Results on 23 compounds are retold here after ChEMBL document CHEMBL3576832, “First Crystal Structures of Mycobacterium tuberculosis 6-Oxopurine Phosphoribosyltransferase: Complexes with GMP and Pyrophosphate and with Acyclic Nucleoside Phosphonates Whose Prodrugs Have Antituberculosis Activity” (J Med Chem, 2015).

Data set [1] can be described thus: Inhibition of N-terminal hexa-histidine tagged Mycobacterium tuberculosis HGPRT expressed in Escherichia coli BL-21(DE3) using PRib-PP substrate and guanine.
Data set [2] can be described thus: Selectivity index, ratio of Ki for human HGPRT to Ki for N-terminal hexa-histidine tagged Mycobacterium tuberculosis HGPRT.
The target of data set [3] is T1, Hypoxanthine-guanine phosphoribosyltransferase (Homo sapiens, UniProt P00492).
T1 sequence (P00492 whole entry): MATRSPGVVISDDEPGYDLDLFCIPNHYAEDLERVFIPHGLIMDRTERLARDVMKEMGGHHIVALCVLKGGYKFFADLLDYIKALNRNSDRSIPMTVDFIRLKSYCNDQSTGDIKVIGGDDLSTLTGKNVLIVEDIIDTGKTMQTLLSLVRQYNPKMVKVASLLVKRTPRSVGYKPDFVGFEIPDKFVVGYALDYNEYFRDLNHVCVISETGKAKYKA
Nature of the data set: Inhibition of human HGPRT.

Data set [4] can be described thus: Selectivity index, ratio of CC50 for human A549 cells to MIC50 for Mycobacterium tuberculosis H37Rv […]. The format is functional. The method, boiled down:
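Selectivity index computed as CC50 in A549 cells divided by MIC50 against H37Rv.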

For data set [5], the system named is Mycobacterium tuberculosis. Nature of the data set: Antimycobacterial activity against Mycobacterium tuberculosis H37Rv […] assessed as inhibition of microbial growth incubated for 5 days by resazurin reduction microplate assay. The data set is classed as functional. Conditions: 120 h. The method in brief:
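H37Rv grown in 7H9 with OADC, 0.5% glycerol, 0.02% tyloxapol at 37 °C to mid-exponential phase (OD600 0.4−0.8), diluted to OD600 0.001 (~2 × 10^4 CFU/mL) in 7H9S with 0.5% DMSO; serially diluted compounds; 5 days at 37 °C, then resazurin plus Tween 80; fluorescence (ex 530/em 580 nm) read 30 h later; MIC50 from signal relative to no-inhibitor minus no-bacteria controls.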

Data set [6] in a line: Cytotoxicity against human A549 cells assessed as inhibition of cell proliferation incubated for 4 days by Coulter counter based assay. The method, boiled down: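 A549 cells seeded at 7500 per well; serially diluted compounds added 24 h later; 4 days at 37 °C; cells trypsinized and counted by Coulter Counter; CC50 (50% proliferation vs untreated) obtained by extrapolation; mean ± SEM of two or three independent tests.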

Data set [7] relates to Mycobacterium tuberculosis. Nature of the data set: Potency index, ratio of Ki for GMP to Ki for compound against N-terminal hexa-histidine tagged Mycobacterium tuberculosis HGPRT expressed in Escherichia coli BL-21(DE3) using PRib-PP substrate and guanine.
Data set [8] in a line: Inhibition of Mycobacterium tuberculosis HGPRT.
Data set [9] in a line: Inhibition of Escherichia coli HGPRT.

With `Nc1nc2c(ncn2CCN(CCN(CCCO)CCP(=O)(O)O)CCP(=O)(O)O)c(=O)[nH]1`, the Ki was determined as 15.9 µM in [1] and 0.04 µM in [3]. Further, in [2], the Ratio Ki is 400.

In data set [1], `O=c1[nH]cnc2c1ncn2CCN(CCOCCP(=O)(O)O)CCP(=O)(O)O` gave an inhibition constant Ki of more than 50 µM.

With `CCOC(=O)[C@H](Cc1ccccc1)NP(=O)(CCN(CCN(CCP(=O)(N[C@@H](Cc1ccccc1)C(=O)OCC)N[C@@H](Cc1ccccc1)C(=O)OCC)CCP(=O)(N[C@@H](Cc1ccccc1)C(=O)OCC)N[C@@H](Cc1ccccc1)C(=O)OCC)CCn1cnc2c(=O)[nH]c(N)nc21)N[C@@H](Cc1ccccc1)C(=O)OCC`, in data set [4], the “Selectivity Index” value is given as more than 67. Further, the MIC50 in data set [5] stood at 4.5 µM. In data set [6], the half-maximal cytotoxic concentration (CC50) at 96 h is more than 300 µM.

`O=c1[nH]cnc2c1ncn2CC(COCP(=O)(O)O)COCP(=O)(O)O` displayed a Ki in data set [1] of 7.7 µM. This counts as single-digit micromolar.

Turning to `O=c1[nH]cnc2c1ncn2CCN(CCN(CCO)CCP(=O)(O)O)CCP(=O)(O)O`, the inhibitory constant (Ki) in data set [1] turned out to be 22.5 µM; in [3], 0.5 µM.

For the compound `CCOC(=O)[C@H](Cc1ccccc1)NP(=O)(CCN(CCO)CCN(CCn1cnc2c(=O)[nH]cnc21)CCP(=O)(N[C@@H](Cc1ccccc1)C(=O)OCC)N[C@@H](Cc1ccccc1)C(=O)OCC)N[C@@H](Cc1ccccc1)C(=O)OCC`, in data set [4], the “Selectivity Index” value was more than 19.5. Also, the MIC50 in [5] was 8 µM. In data set [6], the CC50 at 96 h is 156 µM.

With `CCOC(=O)[C@H](Cc1ccccc1)NP(=O)(COCC(COCP(=O)(N[C@@H](Cc1ccccc1)C(=O)OCC)N[C@@H](Cc1ccccc1)C(=O)OCC)Cn1cnc2c(=O)[nH]cnc21)N[C@@H](Cc1ccccc1)C(=O)OCC`, the “Selectivity Index” value in data set [4] is on record as more than 13. Further, in data set [5], the MIC50 came to 7.5 µM.

Regarding `CCOC(=O)[C@H](Cc1ccccc1)NP(=O)(CCN(CCO)CCN(CCn1cnc2c(=O)[nH]c(N)nc21)CCP(=O)(N[C@@H](Cc1ccccc1)C(=O)OCC)N[C@@H](Cc1ccccc1)C(=O)OCC)N[C@@H](Cc1ccccc1)C(=O)OCC`, the “Selectivity Index” value in [4] is recorded as more than 43. The MIC50 in [5] amounted to 4.5 µM. The cytotoxic concentration (CC50) at 96 h in data set [6] is 193 µM.

In the case of `CCOC(=O)[C@H](Cc1ccccc1)NP(=O)(COCC(COCP(=O)(N[C@@H](Cc1ccccc1)C(=O)OCC)N[C@@H](Cc1ccccc1)C(=O)OCC)Cn1cnc2c(=O)[nH]c(N)nc21)N[C@@H](Cc1ccccc1)C(=O)OCC`, the “Selectivity Index” value in [4] is on record as more than 27. The MIC50 in data set [5] stood at 11 µM.

In [1], `Nc1nc2c(ncn2CCOCCP(=O)(O)O)c(=O)[nH]1` gave an inhibition constant Ki of 1.76 µM.

In turn, `Nc1nc2c(ncn2CC(COCP(=O)(O)O)COCP(=O)(O)O)c(=O)[nH]1` registered a Ki in data set [1] of 0.77 µM. Further, the Ratio Ki in [7] turned out to be 28.

Consider `Nc1nc2c(ncn2[C@@H]2O[C@H](COP(=O)(O)O)[C@@H](O)[C@H]2O)c(=O)[nH]1`, for which the figures for the Ki in data set [8] and in [9] were 20 µM and 526 µM, respectively.

With `CCOC(=O)[C@H](Cc1ccccc1)NP(=O)(CCN(CCN(CCP(=O)(N[C@@H](Cc1ccccc1)C(=O)OCC)N[C@@H](Cc1ccccc1)C(=O)OCC)CCP(=O)(N[C@@H](Cc1ccccc1)C(=O)OCC)N[C@@H](Cc1ccccc1)C(=O)OCC)CCn1cnc2c(=O)[nH]cnc21)N[C@@H](Cc1ccccc1)C(=O)OCC`, the “Selectivity Index” value in data set [4] is on record as more than 6. In data set [5], the MIC50 amounted to 4.5 µM. For the same compound, the CC50 at 96 h in [6] was found to be 28 µM.

In the case of `Nc1nc2c(ncn2CCN(CCN(CCO)CCP(=O)(O)O)CCP(=O)(O)O)c(=O)[nH]1`, the Ki in [1] was found to be 1.6 µM; in data set [3] it was 0.03 µM.

`CCOC(=O)[C@H](Cc1ccccc1)NP(=O)(CCOCC(Cn1cnc2c(=O)[nH]c(N)nc21)OCCP(=O)(N[C@@H](Cc1ccccc1)C(=O)OCC)N[C@@H](Cc1ccccc1)C(=O)OCC)N[C@@H](Cc1ccccc1)C(=O)OCC` (stereo partly drawn): the “Selectivity Index” value in data set [4] is listed as more than 11. Besides, the MIC50 in data set [5] came to 9 µM.

In the case of `CCOC(=O)[C@H](Cc1ccccc1)NP(=O)(CCOCC(Cn1cnc2c(=O)[nH]cnc21)OCCP(=O)(N[C@@H](Cc1ccccc1)C(=O)OCC)N[C@@H](Cc1ccccc1)C(=O)OCC)N[C@@H](Cc1ccccc1)C(=O)OCC` (stereo partly drawn), in [4], the “Selectivity Index” value is reported as more than 6. For the same compound, in data set [5], the MIC50 turned out to be 15 µM. The CC50 at 96 h in data set [6] was found to be 90 µM.

On to `O=c1[nH]cnc2c1ncn2CCN(CCN(CCP(=O)(O)O)CCP(=O)(O)O)CCP(=O)(O)O`, for which the Ki in data set [1] was found to be 1.13 µM; in data set [3] it was 0.01 µM.

Take `Nc1nc2c(ncn2CC(COCCP(=O)(O)O)OCCP(=O)(O)O)c(=O)[nH]1` (stereo not drawn): in data set [1], affinity was put at a Ki of 0.69 µM. Also, in data set [7], the Ratio Ki was determined as 28.

The compound `O=c1[nH]cnc2c1ncn2CCOCCP(=O)(O)O` registered a Ki in [1] of 18 µM. In other words, the double-digit micromolar range.

`O=c1[nH]cnc2c1ncn2CC(COCCP(=O)(O)O)OCCP(=O)(O)O` (stereo not drawn): the inhibition constant Ki in [1] is more than 50 µM; in data set [3] it was 4 µM.

Regarding `Nc1nc2c(ncn2CCN(CCOCCP(=O)(O)O)CCP(=O)(O)O)c(=O)[nH]1`, the inhibition constant Ki in data set [1] amounted to 1.4 µM.

On to `Nc1nc2c(ncn2CCN(CCN(CCP(=O)(O)O)CCP(=O)(O)O)CCP(=O)(O)O)c(=O)[nH]1`, for which the inhibition constant (Ki) in data set [1] amounted to 1.6 µM; in [3], 0.03 µM.

`O=c1[nH]cnc2c1ncn2CCN(CCN(CCCO)CCP(=O)(O)O)CCP(=O)(O)O`: the inhibition constant (Ki) in data set [1] was determined as 22.7 µM; in data set [3] it was 1.64 µM. In [2], the Ratio Ki was determined as 14.
